Data as given in the RNAGym collection of RNA variant scans (doi:10.1126/science.aae0568).
This sample holds only a part of the variants without activity.

B1: tRNA (parent)
chain: GUUCCGUUGGCGUAAUGGUAACGCGUCUCCCUCCUAAGGAGAAGACUGCGGGUUCGAGUCCCGUACGGAACG

Variants of: B1
Test: yeast fitness relative to wild type (ratio to wild type); higher = fitter; tRNA-Arg(CCU), competitive growth, 37 C, YPD
Outline: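 Variants of the tRNA-Arg(CCU) gene were chemically synthesised with a 3% per-site mutation rate across 69 sites and placed at the native genomic locus in Saccharomyces cerevisiae. Six parallel replicates of the pooled strains were competed in YPD at 37°C for 24 hours, and gene amplicons from the start and end populations were read by 100-nucleotide paired-end sequencing. Darwinian fitness relative to wild type was derived from changes in genotype frequencies. Genotypes required ≥ 100 starting reads, and estimates < 0.5 were set to 0.5.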

Row | Variant | yeast fitness
1 | GUUCCGUUGGCGUAAUGGUAACGCGUCUCCCUGCCAAGGAGAAGACUGCGGGUUCGAGUCCCGUACGGAACG [C33G U35C] | 0.603
2 | GUUCCGUUGGCGUAAUGGUAACGCGUCUCCCUGCAAAGGAGAAGACUGCGGGUUCGAGUCCCGUACGGAACG [C33G U35A] | ≤ 0.5
3 | GUUCCGUUGGCGUAAUGGUAACGCGUCUCCCUUCUAAGGAGAUGACUGGCGGUUCGAGUGCCGUACGGAACG [C33U A43U C49G G50C C60G] | ≤ 0.5
4 | GUUCCGUUGGCGUAAUGGUAACGCGUCUCCCUUCUAAGGAGCAGACUGCGGGUUCGAGUCCCGUACGGAGCG [C33U A42C A70G] | 0.75
5 | GUUCCGUUGGCGUAAUGGUAACGCGUCUCCCUUCUAAGGAGAAGACUGCGGGUUCGGGUCCCGUAUGGAACG [C33U A57G C66U] | ≤ 0.5
6 | GUUCCGUUGGCGUAAUGGUAACGCGUCUCCCUUCUAAGGAGCAGACUGCGGGUUCGAGUCCCGCACGGAGCG [C33U A42C U64C A70G] | ≤ 0.5
7 | GUUCCGUUGGCGUAAUGGUAACGCGUCUCCCUUCUAAGGAGCAGACUGCGGGUUCGAGUCCCGUACGGAACG [C33U A42C] | 0.63
8 | GUUCCGUUGGCGUAAUGGUAACGCGUCUCCCUGCCAAGGAGAAGACUGCGGGUUCGAGACCCGUACGGAACG [C33G U35C U59A] | 0.594
9 | GUUCCGUUGGCGUAAUGGUAACGCGUCUCCCUUCUAAGGAGAUGACUGACGGUUCGAGUCUCGUAUGGAACG [C33U A43U C49A G50C C61U C66U] | ≤ 0.5
10 | GUUCCGUUGGCGUAAUGGUAACGCGUCUCCCUGCCAAGGAGAAGACUGCGGGUUCGAGACCCGUACGGUACG [C33G U35C U59A A69U] | 0.657
11 | GUUCCGUUGGCGUAAUGGUAACGCGUCUCCCUGCUAAGGAGAAGACAGCGGGUUCGAGUCCCGUACGGAACG [C33G U47A] | 0.579
12 | GUUCCGUUGGCGUAAUGGUAACGCGUCUCCCUUCUAAGGAGCAGACUGCGGGUUCGAGUCCCGUACGUAACG [C33U A42C G68U] | 0.538
13 | GUUCCGUUGGCGUAAUGGUAACGCGUCUCCCUUCUAAGGAGAAGUCUGCGGGUUCGAGUCCCGUACGGAACG [C33U A45U] | 0.837
14 | GUUCCGUUGGCGUAAUGGUAACGCGUCUCCCUUCUAAGGAGACGACUGCGGGUUCGAGUCCCCUACGGAACG [C33U A43C G63C] | ≤ 0.5
15 | GUUCCGUUGGCGUAAUGGUAACGCGUCUCCCUGCUAAGGAGAAGACUGCGGGUUCGAGUCCCGUACAGAACG [C33G G67A] | 0.672
16 | GUUCCGUUGGCGUAAUGGUAACGCGUCUCCCUUCUAAGGAGAAGACUGCGGGUUCGAGUCCCGUUCGGAACG [C33U A65U] | 0.816
17 | GUUCCGUUGGCGUAAUGGUAACGCGUCUCCCUUCUGAGGAAAAGACUGCGGGUUCGAGUCGCGUACGGAACG [C33U A36G G41A C61G] | ≤ 0.5
18 | GUUCCGUUGGCGUAAUGGUAACGCGUCUCCCUUCUAAGGAGAUGACUGCGGGUUUGAGUCCCGUACGGAACG [C33U A43U C55U] | ≤ 0.5
19 | GUUCCGUUGGCGUAAUGGUAACGCGUCUCCCUUCUAAGGGGAAGACUGCGGGUUCGAGUCCCGUACGGAACG [C33U A40G] | 0.71

Row | Variant | yeast fitness
20 | GUUCCGUUGGCGUAAUGGUAACGCGUCUCCCUUCUAAGGAGAAGACUGCGGGUUCGAGUCCCGUCCGCAACG [C33U A65C G68C] | 0.504
21 | GUUCCGUUGGCGUAAUGGUAACGCGUCUCCCUGCUAAGGAGAAGACUGCGGGAUCGAGUUCCGUACGGAACG [C33G U53A C60U] | 0.637
22 | GUUCCGUUGGCGUAAUGGUAACGCGUCUCCCUUCUCGGGAGAAGACUGCGGGUUCGAGUCCCGCACGGAACG [C33U A36C A37G U64C] | ≤ 0.5
23 | GUUCCGUUGGCGUAAUGGUAACGCGUCUCCCUGCUAAGGAGAAGACUGCGGGUUCGAGUCCCGAACGGAACG [C33G U64A] | ≤ 0.5
24 | GUUCCGUUGGCGUAAUGGUAACGCGUCUCCCUGCUAAGGAGAAGACUGCGGAUUCUAGUCCCGUACGGAACG [C33G G52A G56U] | ≤ 0.5
25 | GUUCCGUUGGCGUAAUGGUAACGCGUCUCCCUUCUCAGGAGAAGACUGCGGGUCCGAGUCCCGUACGGAACG [C33U A36C U54C] | ≤ 0.5
26 | GUUCCGUUGGCGUAAUGGUAACGCGUCUCCCUGCUAAGGAGAAGACUGCGGAUUCGAGUCCCGCAUAGAACG [C33G G52A U64C C66U G67A] | ≤ 0.5
27 | GUUCCGUUGGCGUAAUGGUAACGCGUCUCCCUUCUAAGGAGAAGUCUGCGGGUUCGAGUCCCGUACGAAACG [C33U A45U G68A] | 0.67
28 | GUUCCGUUGGCGUAAUGGUAACGCGUCUCCCUUCUAAGGAGAUGACUGGCGGUUCGAGUCCCGUCCGGAACG [C33U A43U C49G G50C A65C] | ≤ 0.5
29 | GUUCCGUUGGCGUAAUGGUAACGCGUCUCCCUGCUAAGGAGAAGACUGCGGGAUCGAGUCCCGUACGGAACG [C33G U53A] | 0.65
30 | GUUCCGUUGGCGUAAUGGUAACGCGUCUCCCUUCUAAGGAGAAGACUGCGGGUUCGAGUCCCGUACGGACCG [C33U A70C] | 0.832
31 | GUUCCGUUGGCGUAAUGGUAACGCGUCUCCCUUCUAAGGAGAGGACUGCGGAUUCGAGUCCCGUACGGAACG [C33U A43G G52A] | ≤ 0.5
32 | GUUCCGUUGGCGUAAUGGUAACGCGUCUCCCUUCUCAGGAGAGGACUGCGGGUUCGUGUCCCGUACGGAACG [C33U A36C A43G A57U] | ≤ 0.5
33 | GUUCCGUUGGCGUAAUGGUAACGCGUCUCCCUUCUACGGAGAAGACUGCGGGUUCGAGUCCCGUACUGUACG [C33U A37C G67U A69U] | ≤ 0.5
34 | GUUCCGUUGGCGUAAUGGUAACGCGUCUCCCUUCUAAGGAGACGACUGCGGGUUCGAGUCCCGUACGGAACG [C33U A43C] | 0.656
35 | GUUCCGUUGGCGUAAUGGUAACGCGUCUCCCUUCUAAGGAGAUGACUGCGGGUUCGAGUCCCGUACGGAACG [C33U A43U] | 0.898
36 | GUUCCGUUGGCGUAAUGGUAACGCGUCUCCCUUCUAAGGAGAAGACUGCGGGUUCGAGUCCCGUUUGGAACG [C33U A65U C66U] | ≤ 0.5
37 | GUUCCGUUGGCGUAAUGGUAACGCGUCUCCCUGCUAAGGAGAAGACGGCGGGUUCAGGUCCCGUACGGUACG [C33G U47G G56A A57G A69U] | ≤ 0.5
38 | GUUCCGUUGGCGUAAUGGUAACGCGUCUCCCUUCUAAGGAGGAGAAUGCGGGUUCGAGUCCCGUACGGAACG [C33U A42G C46A] | 0.644
